# Mcl1 Bid PPI – Mcl-1/Bid binding inhibitors, primary screen, biochemical, TR-FRET, 1536-well; Induced myeloid leukemia cell differentiation protein Mcl-1 (Homo sapiens), Q07820; TR-FRET Mcl-1/Bid-Dy647 peptide binding; inhibition, % at 21.7 µM; hit rate 0.97% among 220,000;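 active means compounds that cut the binding signal by more than half at the single screening dose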;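 further: His-tagged Mcl-1 with europium anti-His antibody binding Bid BH3 peptide; 0% = Mcl-1 plus peptide wells and 100% = peptide-only wells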
# Pemphigus Ab inh – inhibitors of pemphigus antibody binding to DSG3, primary screen, biochemical, bead-based, flow cytometry, scFv-GFP | Desmoglein-3 (Homo sapiens), P32926 | DSG3-coupled beads, scFv-anti-DSG3-GFP binding; active compounds read low | hit rate 0.48% among 310,000 | AID 588358, 2011 | binding (percent of control), % at 10 µM;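 active means binding more than 3 SD below its plate's average and above zero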;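 further: hits lower antibody fragment binding to DSG3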
# Target sequence (P32926 whole entry, looked up, the tested form may be a part): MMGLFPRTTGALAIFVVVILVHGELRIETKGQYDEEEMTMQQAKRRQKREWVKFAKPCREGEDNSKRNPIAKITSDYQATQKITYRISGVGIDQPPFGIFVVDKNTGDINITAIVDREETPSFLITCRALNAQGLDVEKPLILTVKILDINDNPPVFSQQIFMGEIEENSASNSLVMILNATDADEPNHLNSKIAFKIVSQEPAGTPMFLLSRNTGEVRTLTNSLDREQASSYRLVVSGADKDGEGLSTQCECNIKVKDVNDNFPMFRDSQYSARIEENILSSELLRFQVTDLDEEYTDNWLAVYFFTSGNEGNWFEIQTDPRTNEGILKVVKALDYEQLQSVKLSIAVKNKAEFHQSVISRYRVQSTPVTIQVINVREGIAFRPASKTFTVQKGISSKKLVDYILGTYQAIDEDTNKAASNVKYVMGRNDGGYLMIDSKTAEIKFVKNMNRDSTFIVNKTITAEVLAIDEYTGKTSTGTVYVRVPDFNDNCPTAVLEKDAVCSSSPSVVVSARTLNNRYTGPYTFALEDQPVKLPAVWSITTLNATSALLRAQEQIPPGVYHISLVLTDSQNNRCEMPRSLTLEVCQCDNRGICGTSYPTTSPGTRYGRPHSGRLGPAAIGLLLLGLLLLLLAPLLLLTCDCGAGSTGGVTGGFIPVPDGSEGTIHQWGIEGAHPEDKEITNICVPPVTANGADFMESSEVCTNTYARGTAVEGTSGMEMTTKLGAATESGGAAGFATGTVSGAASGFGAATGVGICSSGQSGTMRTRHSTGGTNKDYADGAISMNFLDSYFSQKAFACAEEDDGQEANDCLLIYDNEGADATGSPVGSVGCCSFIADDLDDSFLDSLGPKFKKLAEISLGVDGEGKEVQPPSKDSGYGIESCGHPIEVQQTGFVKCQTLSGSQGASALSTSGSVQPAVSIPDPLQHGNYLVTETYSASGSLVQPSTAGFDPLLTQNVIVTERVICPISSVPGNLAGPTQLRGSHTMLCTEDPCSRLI
# Bim-Mcl-1 – inhibitors of Bim peptide binding to Mcl-1, primary screen, biochemical, bead-based flow cytometry, multiplex | Induced myeloid leukemia cell differentiation protein Mcl-1 (Homo sapiens), Q07820 | Bim peptide-Mcl-1 binding | inhibition, % at 10 µM | hit rate 0.1% among 190,000; in the data active means inhibition above about 40%;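 further: 0% = no compound tracer wells and 100% = peptide blocker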
# Mcl1-Noxa inh – Mcl-1/Noxa binding inhibitors, primary screen, biochemical, TR-FRET, 1536-well; Induced myeloid leukemia cell differentiation protein Mcl-1 (Homo sapiens), Q07820; inhibition, % at 21.7 µM; TR-FRET Mcl-1/Noxa peptide binding, 2 h; hit rate 1.5% among 220,000;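 active means compounds that cut the protein-peptide binding signal by more than 50% relative to plate controls in a single-dose test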;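 further: His-tagged Mcl-1 with rhodamine Noxa BH3 peptide and terbium anti-His antibody; 0% = Mcl-1 plus Noxa peptide wells and 100% = peptide-only wells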
# MCL1-BIM inh – inhibitors of MCL1 binding to BIM-BH3, primary screen, biochemical, fluorescence polarization. AID 2057, 2009. GST-MCL1 / FITC-Bim-BH3 fluorescence polarization. inhibition, % at 10.9 µM. hit rate 0.68% among 320,000;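 active means inhibition above the mean inhibition of all tested compounds plus 3 SD, set per campaign, cut at about 40% in these data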;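 further: 0% = DMSO wells and 100% = unlabeled Bim-BH3 peptide control; higher means more loss of mP so more displacement of Bim peptide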
# T cell HTS – modulators of CD8 T cell-vesicle binding, primary screen, mouse 2C CD8+ T cells, flow cytometry. hit rate 0.068% among 330,000. 2C CD8+ T cell-vesicle binding; active compounds read low. AID 2052, 2009. response (vesicle binding), % at 7 µM;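 active means response, share of CD8 T cells binding vesicles, and their 90th percentile fluorescence all below set limits, cut at about 80% in these data, passing the limit was not always enough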;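 further: values below 100% mean blocked vesicle binding to the CD8+ T cells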
#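 material = purified 2C TCR transgenic mouse naive CD8+ T cells | controls = Unloaded micro-vesicles (low), QL9 vesicles with 0.7% DMSO (high) | detection = cytometric PE anti-B7-1 and Alexa647 anti-CD8 signals after 1% paraformaldehyde fixation | incubation = binding step 1.5 h, 37 °C, antibody labelling 20 min, ice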
# Numbers without * were called inactive; i = inactive; · = no result given. The list is not random: actives were taken first. Their share in the collection is about 2.3%.
SMILES,Mcl1 Bid PPI,Pemphigus Ab inh,Bim-Mcl-1,Mcl1-Noxa inh,MCL1-BIM inh,T cell HTS
COC(=O)[C@H]1C[C@@]2(O)CN(S(=O)(=O)c3ccc(C)cc3)C[C@@]2(OC(=O)NCC2CCCCC2)C[C@H]1C(=O)OC,·,100.2,·,·,·,·
N=c1n(Cc2ccccc2)c2ccccc2n1CC(O)COc1ccccc1 (centres undefined),64.1*,99.9,1.0,19.4,-2.2,241.3
N#Cc1ccccc1Cn1c(-c2cscn2)nc2ccccc21,79.2*,105.1,1.0,5.9,7.7,321.4
CCN(CC(=O)NCC(=O)Nc1ccc(Br)cc1C)Cc1ccccc1,·,104.7,·,·,-5.1,158.2
CCN(CC)c1ccc2nc3c4ccccc4c(=O)cc-3oc2c1,·,·,·,·,·,293.8
CSc1ccccc1NC(=O)c1cc2ncc(Br)cn2n1,-19.1,102.5,-1.0,59.1*,12.1,213.1
CCOC(=O)N1CCN(Cc2c(F)cccc2F)CC1,51.7*,·,-3.0,28.1,-1.9,403.7
Cn1c(=O)c(NC2CCCCC2)c2c3c(cccc31)C(=O)c1ccccc1-2,-8.6,231.6,3.0,-27.7,·,·
CCN(C(=O)Cn1c(=O)oc2ccccc21)c1cccc(C)c1,·,116.5,·,·,-2.1,121.7
CCN(CCCNC(=O)C1CCC(=O)N1Cc1ccccc1Cl)c1cccc(C)c1 (centres undefined),-0.9,78.4*,-4.0,6.7,4.7,212.3
Cc1nc(SCC(=O)Nc2cc(Cl)ccc2[N+](=O)[O-])nc(C)c1C,94.6*,108.7,-5.0,8.2,4.1,707.7
Cc1ccc(C(=O)N2CCN(C(=O)c3ccccc3)C2c2ccc(N(C)C)cc2)cc1 (centres undefined),-77.5,101.1,-2.0,13.7,-4.8,289.6
COc1ccc(/C=N/NC(=O)Nc2cccc3nsnc23)cc1,52.6*,101.3,-2.0,1.6,-8.2,287.2
CC1(c2ccc3ccccc3c2)NC(=O)N(CC(=O)N2CCN(c3ccccc3O)CC2)C1=O (centres undefined),·,110.0,·,·,-0.7,158.2
COc1ccc(NC(=O)CSc2nc(N3CCCCC3)nc(N3CCCCC3)n2)cc1,-13.1,88.0*,-2.0,-12.9,5.2,331.1
Cc1ccccc1NS(=O)(=O)c1ccc2[nH]cc(C(=O)N(C)Cc3ccco3)c(=O)c2c1,51.4*,98.3,-3.0,11.0,11.6,98.4
O=C(c1nc2ccc(Cl)cn2c1CN1CCC(CO)CC1)N1CCc2ccccc2C1,·,97.5,·,·,-3.9,560.9
CCOC(=O)c1oc2cc(O)ccc2c(=O)c1-c1ccccc1OC,-27.1,103.6,0.0,11.7,-3.5,774.1
CC(C)(C)OC(=O)N(CCc1ccccc1)Cc1cccc(OCc2cccc(NC(=O)C3CCCC3)c2)c1,·,98.0,·,·,·,·
COc1ccc(N2C(=O)N3[C@@H]4c5ccccc5OC[C@@H]4[C@@H](c4ccccc4)[C@@]3(C)C2=O)cc1,·,102.8,·,·,·,259.3
COc1ccc(C(=O)/C=C2\C(=O)Nc3ccc(Br)cc32)cc1,·,87.8,·,·,·,·
Cc1noc(C)c1CN1C(=O)NC(Cc2ccccc2)(Cc2ccccc2)C1=O,3.9,118.5,40.0*,13.5,-0.1,104.4
Cc1noc(C)c1CCC(=O)NC1CCCN(Cc2ccc(CC(C)C)cc2)C1 (centres undefined),·,105.2,·,·,2.0,218.1
COc1ccc([C@H]2C[C@@H](O)[C@H](n3cc(C4CC4)nn3)CN2C(=O)c2cccs2)cc1,·,100.8,·,·,·,·
CN1CCN(c2ccc(NC(=O)Cc3ccccc3)cc2)CC1,-12.2,99.0,-2.0,22.4,0.1,170.4
SMILES,Mcl1 Bid PPI,Pemphigus Ab inh,Bim-Mcl-1,Mcl1-Noxa inh,MCL1-BIM inh,T cell HTS
Cc1ccc(-n2c(C)n[nH]c2=S)cc1C,97.3*,·,-7.0,12.4,-8.1,744.9
Cc1ccc(-c2nnc3ccc(SC(C)C(=O)O)nn23)cc1 (centres undefined),-7.9,99.5,-2.0,77.6*,-0.2,455.9
N#Cc1nc(COc2ccc(Br)cc2)oc1N1CCN(Cc2ccccc2)CC1,-26.0,·,-6.0,7.7,·,·
CC1CCCCC1NC(=O)c1ccc2c(c1)[nH]c(=O)n2C1CCCC1 (centres undefined),7.5,98.2,-4.0,81.6*,3.1,869.0
O=C1Nc2ccc(Br)cc2/C1=C/C(=O)c1ccc2c(c1)OCO2,71.7*,107.8,·,104.6*,-8.3,197.2
ON=C1c2ccccc2-c2cc(Br)ccc21,·,102.4,·,·,·,·
Cn1nc(SCC(=O)O)sc1=S,63.9*,99.1,-1.0,-13.2,0.4,191.3
O=C(O)CCCCCN1C(=O)/C(=C\c2ccc(-c3ccc(Cl)cc3)o2)SC1=S,89.7*,90.5,·,105.2*,-3.1,629.4
Cc1ccc(C(=O)NC(=S)Nc2ccc(-c3ccc(CO)o3)cc2)cc1,13.1,95.3,-1.0,25.6,16.8,143.9
COc1cc(C(=O)NCCCCc2ccccc2)cc(OC)c1OC,·,118.2,·,·,2.8,161.2
Cc1cccc(NC(c2ccc(C)s2)c2ccc3ccc(C)nc3c2O)n1 (centres undefined),7.4,97.6,-4.0,67.2*,23.2,128.8
O=C(/C=C/c1ccccc1[N+](=O)[O-])OCC(=O)N1CCN(c2ccccc2)CC1,·,100.5,·,·,·,·
NNc1ccc([N+](=O)[O-])c2[nH][nH]c(=O)c12,·,83.4*,·,·,·,·
O=C(O)c1[nH]c2ccc([N+](=O)[O-])cc2c1-c1ccccc1,-21.9,102.5,·,11.6,3.2,183.8
COc1ccc(NS(=O)(=O)c2ccc(-c3coc(C)n3)cc2)cc1OC,·,106.1,·,·,-3.9,48.0
CC(C)CCNC(=O)c1csc2c1CCCCC2,64.1*,185.7,-1.0,16.8,3.9,88.6
CCC1CSC(Nc2ccc(C(=O)/C=C/c3ccc(Br)cc3)cc2)=N1 (centres undefined),30.6,88.5,4.0,38.3,5.9,i
CC1=C(C(=O)N2CCOCC2)CC(CC(=O)NC2CCCC2)C(=O)N1Cc1ccc(F)cc1 (centres undefined),·,103.4,·,·,·,·
Cc1ccc(Cn2c(=S)[nH]c3ccc(N4CCOCC4)cc3c2=O)o1,-3.7,·,3.0,72.7*,22.2,170.0
CCOC(=O)c1sc2nc3c(SCC(=O)O)cc(C(=O)c4ccccc4O)cn3c(=O)c2c1C,-17.1,100.1,0.0,65.9*,-7.8,333.4
CC(C)(C)NCC(O)COc1ccccc1C(C)(C)C (centres undefined),-32.6,103.5,-1.0,54.2*,4.3,445.0
Cc1ccc(C(=O)C2=C(O)C(=O)N(c3ncccn3)C2c2ccccc2F)o1 (centres undefined),·,97.6,·,·,23.8,296.6
CCCCNC(=O)c1cnc2n(c1=O)CCS2,-3.0,·,-1.0,20.9,-5.6,25.8*
